ChEMBL document CHEMBL1125415, “Antihyperglycemic activity of novel substituted 3H-1,2,3,5-oxathiadiazole 2-oxides” (1992)

Tests used:
Mus musculus [1] = test: Antihyperglycemic activity in mice at a dose of 20 mg/kg; type: functional
In short: (§1)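 Diabetic db/db mice, after exclusion of the five most extreme baseline glucose values, randomized into groups of equal mean plasma glucose, 4-6 per group. Oral dosing in 2% Tween 80/saline on afternoons of days 1-3 (fed), and day 4 after 3 h fast. Plasma glucose at 2 and 4 h post-dose; mean expressed as % change from day-1 baseline versus vehicle; ANOVA with one-sided Dunnett's test.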

Mus musculus [2] = test: Antihyperglycemic activity in mice at a dose of 100 mg/kg; type: functional; in short: as §1

| SMILES | Decrease (Mus musculus [1]) [%] | Decrease (Mus musculus [2]) [%] |
| --- | --- | --- |
| O=S1NC(CC2=Cc3ccccc3CC2)=NO1 (stereo not given) | -23 | -53 |
| Cc1ccc2occ(CC3=NOS(=O)N3)c2c1 (stereo not given) | <-15 | -42 |
| O=S1NC(Cc2coc3ccc(Br)cc23)=NO1 (stereo not given) | <-15 | <15 |
| O=S1NC(Cc2coc3c(Cl)cc(Cl)cc23)=NO1 (stereo not given) | <-15 | -29 |
| O=S1NC(Cc2c[nH]c3ccc(Br)cc23)=NO1 (stereo not given) | -22 | -30 |
| O=S1NC(CC2CCc3ccccc3C2)=NO1 (stereo not given) | <-15 | -22 |
| O=S1NC(Cc2cc3cc(Cl)ccc3o2)=NO1 (stereo not given) | <-15 | -23 |
| CC(C)(C)c1ccc(CC2=NOS(=O)N2)cc1 (stereo not given) | <-15 | <15 |
| Cc1ccc(CC2=NOS(=O)N2)cc1C (stereo not given) | <-15 | <15 |
| O=S1NC(Cc2cc3cc(Br)ccc3s2)=NO1 (stereo not given) | -20 | -29 |
| O=S1NC(Cc2coc3ccccc23)=NO1 (stereo not given) | <-15 | -28 |
| O=S1NC(Cc2ccc3ccccc3c2)=NO1 (stereo not given) | -37 | -63 |
| O=S1NC(CC2=C(Cl)c3ccccc3CC2)=NO1 (stereo not given) | -27 | – |
| O=S1NC(Cc2ccc3c(c2)CCCC3)=NO1 (stereo not given) | <-15 | <15 |
| O=S1NC(Cc2ccc(Br)cc2F)=NO1 (stereo not given) | -17 | -28 |
| O=S1NC(Cc2cc3ccccc3s2)=NO1 (stereo not given) | <-15 | -42 |
| O=S1NC(Cc2cc3ccc(F)cc3o2)=NO1 (stereo not given) | <-15 | -18 |

| SMILES | Decrease (Mus musculus [1]) [%] | Decrease (Mus musculus [2]) [%] |
| --- | --- | --- |
| O=S1NC(CC2CCc3ccccc32)=NO1 (stereo not given) | <-15 | <15 |
| O=S1NC(Cc2cc3cc(F)ccc3o2)=NO1 (stereo not given) | <-15 | -25 |
| O=S1NC(Cc2cccc(C(F)(F)F)c2)=NO1 (stereo not given) | <-15 | -34 |
| O=S1NC(Cc2cc3cc(Cl)ccc3s2)=NO1 (stereo not given) | <-15 | -24 |
| O=S1NC(Cc2coc3c(Cl)cccc23)=NO1 (stereo not given) | -26 | -54 |
| O=S1NC(Cc2cc3ccccc3o2)=NO1 (stereo not given) | <-15 | <15 |
| O=S1NC(Cc2ccc(OCCc3ccccc3)cc2)=NO1 (stereo not given) | <-15 | -56 |
| O=S1NC(Cc2coc3ccc(Cl)cc23)=NO1 (stereo not given) | <-15 | – |
| O=S1NC(Cc2cc3cc(F)ccc3s2)=NO1 (stereo not given) | <-15 | <15 |
| O=S1NC(Cc2ccc3c(c2)CCC3)=NO1 (stereo not given) | <-15 | <15 |
| O=S1NC(Cc2ccc(OCc3ccccc3)cc2)=NO1 (stereo not given) | – | <-15 |
| O=S1NC(Cc2ccc(-c3ccccc3)cc2)=NO1 (stereo not given) | <-15 | <15 |
| O=S1NC(Cc2csc3ccccc23)=NO1 (stereo not given) | <-15 | -30 |
| O=S1NC(Cc2coc3cc(Cl)ccc23)=NO1 (stereo not given) | <-15 | -22 |
| O=S1NC(Cc2cccc(Cl)c2)=NO1 (stereo not given) | <-15 | -40 |
| O=S1NC(Cc2c[nH]c3ccccc23)=NO1 (stereo not given) | <-15 | -22 |
| CC1(COc2ccc(CC3SC(=O)NC3=O)cc2)CCCCC1 (stereo not given) [CIGLITAZONE] | <-15 | -29 |
